Data from ChEMBL document CHEMBL4007435, “A Rational Design of a Selective Inhibitor for Kv1.1 Channels Prevalent in Demyelinated Nerves That Improves Their Impaired Axonal Conduction” (J Med Chem, 2017).
Active and inactive are the calls of the source. The calls are words filed in the database; no cut-off is given here.

Assays:
[1] = target: T1, Potassium voltage-gated channel subfamily A member 1 (Homo sapiens, UniProt Q09470); assay: Inhibition of Kv1.1 (unknown origin)
[2] = target: T2, Potassium voltage-gated channel subfamily A member 1 (Rattus norvegicus, UniProt P10499); assay: Inhibition of recombinant rat Kv1.1 expressed in HEK293 cells at -90 mV holding potential by whole cell patch clamp Qpatch method; assay type: cell-based
T2 sequence (P10499 whole entry): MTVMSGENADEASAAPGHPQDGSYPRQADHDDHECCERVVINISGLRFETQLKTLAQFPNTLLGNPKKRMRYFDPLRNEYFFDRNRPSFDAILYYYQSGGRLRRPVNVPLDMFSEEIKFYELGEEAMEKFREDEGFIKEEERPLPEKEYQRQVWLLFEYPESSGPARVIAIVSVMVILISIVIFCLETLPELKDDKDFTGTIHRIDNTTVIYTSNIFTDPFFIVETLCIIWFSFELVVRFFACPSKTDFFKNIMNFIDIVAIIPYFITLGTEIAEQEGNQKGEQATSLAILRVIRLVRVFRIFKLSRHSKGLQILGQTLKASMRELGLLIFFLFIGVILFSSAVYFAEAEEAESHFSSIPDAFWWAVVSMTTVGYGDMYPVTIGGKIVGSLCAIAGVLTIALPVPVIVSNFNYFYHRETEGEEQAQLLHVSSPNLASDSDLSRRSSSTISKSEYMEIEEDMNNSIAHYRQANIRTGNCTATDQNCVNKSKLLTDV
In short: (§1)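 HEK-293 cells carrying Kv1 channels, either stably expressed (Kv1.1, 1.2, 1.3, 1.4, 1.6, tandem Kv1.1 or 1.2 homotetramers) or transiently transfected (concatemers). Currents were recorded by automated whole-cell clamp with 2-3 MΩ pin-holes. Bath solution (mM): 135 NaCl, 5 KCl, 2 CaCl2, 2 MgCl2, 5 Hepes, 10 sucrose, pH 7.4. Holding potential was −90 mV, with steps to +20 mV for 300 ms. The 10 mM stocks were made in extracellular solution and diluted before use. The readout was steady-state current averaged after 200 ms, and peak current for Kv1.4.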

[3] = target: Kv1.4 (Rattus norvegicus, UniProt P15385); assay: Inhibition of recombinant rat Kv1.4 expressed in HEK293 cells at 10 uM at -90 mV holding potential by whole cell patch clamp Qpatch method relative to control; assay type: cell-based; details: HEK293 cells expressing recombinant rat Kv1.4; in short: as §1
Kv1.4, sequence (P15385 whole entry): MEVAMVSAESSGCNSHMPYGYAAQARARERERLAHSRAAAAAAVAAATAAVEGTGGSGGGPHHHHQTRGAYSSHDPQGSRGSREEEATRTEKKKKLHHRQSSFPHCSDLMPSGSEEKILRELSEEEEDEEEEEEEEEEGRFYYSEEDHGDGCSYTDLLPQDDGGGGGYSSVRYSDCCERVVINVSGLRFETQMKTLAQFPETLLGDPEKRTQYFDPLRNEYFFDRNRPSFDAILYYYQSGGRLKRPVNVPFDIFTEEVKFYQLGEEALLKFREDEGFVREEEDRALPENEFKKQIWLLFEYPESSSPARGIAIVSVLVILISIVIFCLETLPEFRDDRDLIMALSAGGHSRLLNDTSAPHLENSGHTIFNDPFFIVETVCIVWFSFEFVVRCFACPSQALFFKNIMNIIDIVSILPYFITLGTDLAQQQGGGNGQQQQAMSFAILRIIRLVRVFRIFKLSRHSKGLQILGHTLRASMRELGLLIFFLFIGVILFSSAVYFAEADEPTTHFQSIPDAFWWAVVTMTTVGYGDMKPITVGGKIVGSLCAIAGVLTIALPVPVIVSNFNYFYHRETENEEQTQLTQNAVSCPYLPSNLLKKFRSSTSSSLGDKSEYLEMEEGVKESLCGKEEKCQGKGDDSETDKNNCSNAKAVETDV

[4] = target: Potassium voltage-gated channel subfamily A member 1 (Rattus norvegicus) (UniProt P10499); assay: Inhibition of recombinant rat Kv1.1 expressed in HEK293 cells at 10 uM at -90 mV holding potential by whole cell patch clamp Qpatch method relative to control; assay type: cell-based; in short: as §1
Potassium voltage-gated channel subfamily A member 1 (Rattus norvegicus), sequence (P10499 whole entry): as the sequence (P10499 whole entry) above

[5] = tested on: HEK293; assay: Phototoxicity against HEK293 cells under UV irradiation; assay type: cell-based; details: human
[6] = target: Kv1.6 (Rattus norvegicus, UniProt P17659); assay: Inhibition of recombinant rat Kv1.6 expressed in HEK293 cells at 10 uM at -90 mV holding potential by whole cell patch clamp Qpatch method relative to control; assay type: cell-based; details: HEK293 cells expressing recombinant rat Kv1.6; in short: as §1
Kv1.6, sequence (P17659 whole entry): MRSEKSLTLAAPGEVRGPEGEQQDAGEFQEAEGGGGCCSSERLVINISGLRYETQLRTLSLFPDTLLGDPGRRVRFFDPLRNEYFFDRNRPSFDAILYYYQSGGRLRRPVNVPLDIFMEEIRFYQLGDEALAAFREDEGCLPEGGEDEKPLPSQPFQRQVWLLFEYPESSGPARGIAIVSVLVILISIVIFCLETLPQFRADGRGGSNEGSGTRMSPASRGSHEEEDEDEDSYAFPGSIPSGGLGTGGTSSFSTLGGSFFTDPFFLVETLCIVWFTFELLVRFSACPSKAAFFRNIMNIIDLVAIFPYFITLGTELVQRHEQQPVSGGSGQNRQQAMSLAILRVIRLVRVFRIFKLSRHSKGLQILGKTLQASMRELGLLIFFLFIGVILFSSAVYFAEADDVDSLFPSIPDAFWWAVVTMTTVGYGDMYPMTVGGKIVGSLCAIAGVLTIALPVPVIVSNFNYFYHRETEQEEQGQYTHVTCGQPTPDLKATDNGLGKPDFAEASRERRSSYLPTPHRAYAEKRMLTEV

[7] = target: Potassium voltage-gated channel subfamily A member 3 (Rattus norvegicus) (UniProt P15384); assay: Inhibition of recombinant rat Kv1.3 expressed in HEK293 cells at 10 uM at -90 mV holding potential by whole cell patch clamp Qpatch method relative to control; assay type: cell-based; in short: as §1
Potassium voltage-gated channel subfamily A member 3 (Rattus norvegicus), sequence (P15384 whole entry): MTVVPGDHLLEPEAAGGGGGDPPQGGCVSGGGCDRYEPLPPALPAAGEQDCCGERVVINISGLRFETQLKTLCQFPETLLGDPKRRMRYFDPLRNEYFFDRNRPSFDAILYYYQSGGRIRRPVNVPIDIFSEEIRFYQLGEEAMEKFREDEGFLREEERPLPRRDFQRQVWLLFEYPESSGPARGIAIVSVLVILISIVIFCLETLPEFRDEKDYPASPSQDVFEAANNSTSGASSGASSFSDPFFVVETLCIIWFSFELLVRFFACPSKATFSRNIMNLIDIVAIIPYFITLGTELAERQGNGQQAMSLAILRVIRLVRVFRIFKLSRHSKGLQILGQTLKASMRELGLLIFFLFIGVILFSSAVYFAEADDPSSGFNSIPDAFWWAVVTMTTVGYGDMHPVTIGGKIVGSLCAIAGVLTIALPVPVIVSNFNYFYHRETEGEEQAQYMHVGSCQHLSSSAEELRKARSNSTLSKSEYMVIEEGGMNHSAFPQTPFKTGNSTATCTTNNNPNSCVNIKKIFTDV

[8] = target: Kv1.2 (Rattus norvegicus, UniProt P63142); assay: Inhibition of recombinant rat Kv1.2 expressed in HEK293 cells at 10 uM at -90 mV holding potential by whole cell patch clamp Qpatch method relative to control; assay type: cell-based; details: HEK293 cells expressing recombinant rat Kv1.2; in short: as §1
Kv1.2, sequence (P63142 whole entry): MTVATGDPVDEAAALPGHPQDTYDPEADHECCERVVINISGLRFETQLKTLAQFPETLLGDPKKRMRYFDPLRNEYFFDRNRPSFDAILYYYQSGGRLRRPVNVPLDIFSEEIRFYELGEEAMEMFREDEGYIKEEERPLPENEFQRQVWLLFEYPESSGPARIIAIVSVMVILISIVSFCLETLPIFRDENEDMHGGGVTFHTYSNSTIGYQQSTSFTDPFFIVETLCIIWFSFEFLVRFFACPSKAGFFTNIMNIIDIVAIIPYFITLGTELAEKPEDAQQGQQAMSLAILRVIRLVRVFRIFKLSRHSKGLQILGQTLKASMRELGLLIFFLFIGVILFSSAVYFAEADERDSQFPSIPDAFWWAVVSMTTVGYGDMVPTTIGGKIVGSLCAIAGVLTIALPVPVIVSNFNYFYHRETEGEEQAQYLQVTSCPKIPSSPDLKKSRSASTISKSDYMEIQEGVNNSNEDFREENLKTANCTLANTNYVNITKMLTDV

[9] = species on record: Mus musculus; assay: (§2) Neuroprotective activity against cuprizone-induced demyelination in C57BL/6J mouse corpus callosum assessed as improvement in neuronal conduction by measuring increase in amplitude of unmyelinated axon N2 wave at 1 uM relative to baseline; assay type: functional
In short: (§3)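 Male C57BL/6J mice (16 weeks old) fed chow with 0.2% cuprizone for 8 weeks (n = 7). Coronal slices (400 µm) containing hippocampus. CC stimulated monopolarly at 0.033 Hz (100 µs); extracellular field cAPs recorded on contralateral CC at 40–50% maximum response. After 10 min of stable baseline, compound applied at 1 or 10 µM from 10 mM aCSF stock. Mean ± SEM; n = animals.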

[10] = Neurotoxicity in C57BL/6J mouse corpus callosum assessed as effect on amplitude of unmyelinated axon N2 wave at 10 uM relative to baseline; assay type: toxicity, tissue-based; details: ex_vivo
In short: as §3, with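 “kept on normal diet” for “fed chow with 0.2% cuprizone”, “5).” for “7).”, “µs);” for “µs); extracellular”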

[11] = Neurotoxicity in C57BL/6J mouse corpus callosum assessed as effect on amplitude of unmyelinated axon N2 wave at 1 uM relative to baseline; assay type: toxicity, tissue-based; details: ex_vivo
In short: as §3, with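 “kept on normal diet” for “fed chow with 0.2% cuprizone”, “5).” for “7).”, “µs);” for “µs); extracellular”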

[12] = species on record: Mus musculus; assay: (§4) Neuroprotective activity against cuprizone-induced demyelination in C57BL/6J mouse corpus callosum assessed as improvement in neuronal conduction by measuring increase in amplitude of unmyelinated axon N2 wave at 10 uM relative to baseline; assay type: functional; in short: as §3
[13] = target: Potassium voltage-gated channel subfamily A member 1 (Rattus norvegicus) (UniProt P10499); assay: Inhibition of recombinant rat Kv1.1 concatamer expressed in HEK293 cells assessed as time constant for activation of Kv1.1 channel current at -90 mV holding potential by whole cell patch clamp Qpatch method (reference value: 2.2 +/- 0.1 ms); assay type: cell-based
[14] = target: T3, Potassium voltage-gated channel subfamily A member 1/2 (Kv1.1/Kv1.2) (Rattus norvegicus, UniProt P10499+P63142); assay: Inhibition of recombinant rat Kv1.1/Kv(1.2)3 expressed in HEK293 cells at -90 mV holding potential by whole cell patch clamp Qpatch method; assay type: cell-based; in short: as §1
[15] = as §2; assay type: functional; in short: as §3
[16] = target: T4, Potassium voltage-gated channel subfamily A member 1/2 (Kv1.1/Kv1.2) (Rattus norvegicus) (UniProt P10499+P63142); assay: Inhibition of recombinant rat Kv1.1/1.1/1.2/1.2 expressed in HEK293 cells at 10 uM at -90 mV holding potential by whole cell patch clamp Qpatch method relative to control; assay type: cell-based; in short: as §1
T4 sequence (P10499 whole entry, looked up): as the sequence (P10499 whole entry) above
T4 sequence (P63142 whole entry, looked up): as the sequence (P63142 whole entry) above

[17] = target: T1, Potassium voltage-gated channel subfamily A member 1; assay: Inhibition of Kv1.1 (unknown origin) expressed in HEK293 cells by whole cell patch clamp Qpatch method; assay type: cell-based; in short: as §1
[18] = target: Potassium voltage-gated channel subfamily A member 2 (Rattus norvegicus, UniProt P63142); assay: Inhibition of recombinant rat Kv1.2(4) expressed in HEK293 cells at -90 mV holding potential by whole cell patch clamp Qpatch method; assay type: cell-based; in short: as §1
Potassium voltage-gated channel subfamily A member 2, sequence (P63142 whole entry): as above

[19] = target: T4, Potassium voltage-gated channel subfamily A member 1/2 (Kv1.1/Kv1.2) (Rattus norvegicus); assay: Inhibition of recombinant rat Kv1.2/1.2/1.1/1.1 expressed in HEK293 cells at 10 uM at -90 mV holding potential by whole cell patch clamp Qpatch method relative to control; assay type: cell-based; in short: as §1
[20] = target: T4, Potassium voltage-gated channel subfamily A member 1/2 (Kv1.1/Kv1.2) (Rattus norvegicus); assay: Inhibition of recombinant rat Kv(1.1)3/Kv1.2 expressed in HEK293 cells assessed as time constant for activation of Kv1.1 channel current at 10 uM at -90 mV holding potential by whole cell patch clamp Qpatch method (reference value: 3.1 +/- 0.2 ms); assay type: cell-based
[21] = target: T4, Potassium voltage-gated channel subfamily A member 1/2 (Kv1.1/Kv1.2) (Rattus norvegicus); assay: Inhibition of recombinant rat Kv1.2/1.1/1.2/1.1 expressed in HEK293 cells at 10 uM at -90 mV holding potential by whole cell patch clamp Qpatch method relative to control; assay type: cell-based; in short: as §1
[22] = as §4; assay type: functional; in short: as §3
[23] = target: Potassium voltage-gated channel subfamily A member 1 (Rattus norvegicus) (UniProt P10499); assay: Inhibition of recombinant rat Kv1.1 expressed in HEK293 cells assessed as time constant for activation of Kv1.1 channel current at 10 uM at -90 mV holding potential by whole cell patch clamp Qpatch method (reference value: 1.9 +/- 0.15 ms); assay type: cell-based
[24] = target: T3, Potassium voltage-gated channel subfamily A member 1/2 (Kv1.1/Kv1.2); assay: Inhibition of recombinant rat Kv(1.1)3/Kv1.2 expressed in HEK293 cells at -90 mV holding potential by whole cell patch clamp Qpatch method; assay type: cell-based; in short: as §1
[25] = target: T3, Potassium voltage-gated channel subfamily A member 1/2 (Kv1.1/Kv1.2); assay: Inhibition of recombinant rat Kv(1.1)2/Kv(1.2)2 expressed in HEK293 cells at -90 mV holding potential by whole cell patch clamp Qpatch method; assay type: cell-based; in short: as §1
[26] = target: T2, Potassium voltage-gated channel subfamily A member 1; assay: Inhibition of recombinant rat Kv(1.1)4 expressed in HEK293 cells at -90 mV holding potential by whole cell patch clamp Qpatch method; assay type: cell-based; in short: as §1
[27] = target: Potassium voltage-gated channel subfamily A member 1 (Rattus norvegicus) (UniProt P10499); assay: Inhibition of recombinant rat Kv1.1 expressed in HEK293 cells assessed as shift of half maximal vale for activation at 10 uM at -90 mV holding potential by whole cell patch clamp Qpatch method; assay type: cell-based
[28] = target: T4, Potassium voltage-gated channel subfamily A member 1/2 (Kv1.1/Kv1.2) (Rattus norvegicus); assay: Inhibition of recombinant rat Kv(1.1)2/Kv(1.2)2 expressed in HEK293 cells assessed as time constant for activation of Kv1.1 channel current at 10 uM at -90 mV holding potential by whole cell patch clamp Qpatch method (reference value: 2.8 +/- 0.4 ms); assay type: cell-based
[29] = Partition coefficient, logP of the compound; assay type: physicochemical; details: octanol/water

T1 sequence (Q09470 whole entry): as the sequence (P10499 whole entry) above, with A9V, I202V, T213N, I449M, A471V, G476A, A480T, T481A, D482N counted along it

Compound `CC[N+](CC)(CC)CC` [TETRYLAMMONIUM] has an IC50 [1] of 30 µM.

In the case of `CC(C)(C)OC(=O)NCCNC(=O)c1ccc(-c2c3nc(c(-c4ccc(C(=O)NCCNC(=O)OC(C)(C)C)cc4)c4ccc([nH]4)c(-c4ccc(C(=O)NCCNC(=O)OC(C)(C)C)cc4)c4nc(c(-c5ccc(C(=O)NCCNC(=O)OC(C)(C)C)cc5)c5ccc2[nH]5)C=C4)C=C3)cc1`, the IC50 [2] is reported as 13 µM.

`COc1ccc([C@@H]2Sc3ccccc3N(CCN(C)C)C(=O)[C@@H]2OC(C)=O)cc1` [DILTIAZEM] gave an IC50 [1] of 144 µM.

`COc1cc(CNC(=O)CCCC/C=C/C(C)C)ccc1O` [CAPSAICIN] showed an IC50 [1] of 29 µM.

With `Cc1ccc(C(c2ccc(C)cc2)(c2ccc(C(=O)NCCCCN)[nH]2)c2ccc(C(=O)NCCCCN)[nH]2)cc1.Cl.Cl` the inhibition at 10 µM [3] was 3%, the inhibition [4] was 8% and the Activity [5] was “Non-Toxic”. The inhibition at 10 µM [6] was 4%, the inhibition [7] was 8% and the inhibition at 10 µM [8] was 3%.

Compound `O=C(NCC1CCCCN1)c1cc(OCC(F)(F)F)ccc1OCC(F)(F)F` (stereo not drawn) [FLECAINIDE] has an IC50 [1] of 209 µM.

`COC(=O)C1=C(C)NC(C)=C(C(=O)OC)C1c1ccccc1[N+](=O)[O-]` [NIFEDIPINE] showed an IC50 [1] of 96 µM.

For `Nc1ccncc1` [DALFAMPRIDINE], the Activity [9] was “inactive”, the Activity [10] was 105.7% and the Activity [11] was 105.3%. For the same compound, the Activity [12] was “inactive”.

`Cc1ccc(C(c2ccc(C)cc2)(c2ccc(C(=O)NCCN)[nH]2)c2ccc(C(=O)NCCN)[nH]2)cc1.Cl.Cl` showed a TIME [13] of 5.42e-06 h, an IC50 [14] greater than 100 µM and an Activity [15] of 108.2%. The inhibition [16] was 13%, the Activity [10] was 102.6% and the IC50 [17] was 16 µM. It also gave an inhibition at 10 µM [3] of 5%, an IC50 [18] greater than 100 µM and an inhibition [19] of 15%. For the same compound, the TIME [20] was 3.89e-06 h, the inhibition [21] was 15% and the Activity [11] was 100.9%. For the same compound, the inhibition [4] was 40%, the Activity [5] was “Non-Toxic” and the Activity [22] was 127.8%. For the same compound, the TIME [23] was 5.64e-06 h, the IC50 [24] was 54 µM and the IC50 [25] was 57 µM. It also gave an inhibition at 10 µM [6] of 1%, an IC50 [26] of 14 µM and an inhibition [7] of 15%. It also gave a V1/2 [27] of 40 mV, an inhibition at 10 µM [8] of 1% and an IC50 [2] of 16 µM. For the same compound, the TIME [28] was 5e-06 h and the logP [29] was -1.05.

With `Cc1ccc(C(c2ccc(C)cc2)(c2ccc(C(=O)NCCCN)[nH]2)c2ccc(C(=O)NCCCN)[nH]2)cc1.Cl.Cl` the inhibition at 10 µM [3] was 16%, the inhibition [4] was 35% and the Activity [5] was “Non-Toxic”. The inhibition at 10 µM [6] was 5%, the inhibition [7] was 32% and the inhibition at 10 µM [8] was 6%.
